Results as given in ChEMBL document CHEMBL1212858, “New bioactive halenaquinone derivatives from South Pacific marine sponges of the genus Xestospongia” (Bioorg Med Chem, 2010).
Counter-ions that a name gives are not always drawn.

Experiments:
Plasmodium falciparum [1] = experiment: Antiplasmodial activity against chloroquine-resistant Plasmodium falciparum FcB1 after 48 hrs; type: functional, organism-based; conditions: FcB1/Columbia
Outline: (§1)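 Ring-stage P. falciparum cultures synchronised by magnetic purification plus D-sorbitol lysis. Compounds from a 10 mg/mL DMSO mother solution were serially diluted in culture medium and incubated 48 h with parasitised erythrocytes (2% haematocrit, 1% parasitaemia). Growth was followed by 3H-hypoxanthine incorporation (9.25 kBq/well). IC50 was read graphically from inhibition–concentration plots. Triplicates, three independent experiments; chloroquine as positive control.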

Phospholipase A2 = molecular target: T1, Phospholipase A2 (Apis mellifera, UniProt P00630); experiment: Inhibition of bee venom phospholipase A2 after 5 mins by spectrophotometric analysis
T1 sequence (P00630 whole entry): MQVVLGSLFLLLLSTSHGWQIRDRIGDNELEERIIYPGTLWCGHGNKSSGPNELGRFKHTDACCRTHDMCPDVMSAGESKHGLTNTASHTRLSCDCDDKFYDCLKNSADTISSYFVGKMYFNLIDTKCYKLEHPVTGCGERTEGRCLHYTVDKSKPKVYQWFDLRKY
Outline: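 Colorimetric assay with Apis mellifera venom PLA2, added as 2 µL of a 1 mg/mL […]. Test material in DMSO was preincubated with the enzyme for 1 h at 25 °C. Substrate solution was then added: L-α-phosphatidylcholine 3.5 mM, phenol red 0.055 mM, NaCl 100 mM, CaCl2 10 mM, Triton 7 mM, pH 7.6. Absorbance at 550 nm was read at 0 and 5 min, in duplicate. Manoalide as positive control.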

Vero = experiment: Cytotoxicity against african green monkey Vero cells assessed as inhibition of [3H]hypoxanthine incorporation after 48 hrs; type: cell-based; conditions: Chlorocebus sabaeus
Outline: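 VERO cells (10^5 cells/well) exposed 48 h to serial dilutions in culture medium of a 10 mg/mL DMSO mother solution; growth inhibition by 3H-hypoxanthine incorporation (9.25 kBq/well). Highest concentration tested 20 µg/mL. IC50 read graphically from inhibition-versus-concentration plots; triplicates on three independent occasions, mean ± SEM (n = 3). Doxorubicin positive control.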

[2] = Inhibition of Saccharomyces cerevisiae FTase after 15 mins by fluorimetric analysis
Outline: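 Partially purified recombinant yeast FTase (2.2 mg/mL, 0.1 mL per 7.0 mL peptide solution) with dansyl-GCVLS peptide in 53 mM Tris/HCl pH 7.5, 5.8 mM DTT, 6 mM MgCl2, 12 µM ZnCl2, 0.09% CHAPS. Inhibitors added from DMSO; started with farnesyl pyrophosphate (10 µM stock). Fluorescence (ex 340/em 486 nm) followed 15 min at 30 °C; duplicates, run twice.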

[3] = molecular target: Protein farnesyltransferase (Homo sapiens, UniProt P49354+P49356); experiment: Inhibition of human FTase after 15 mins by fluorimetric analysis; type: protein-complex assay
Outline: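 Partially purified human FTase (1.5 mg/mL, 5 µL per 1 mL peptide solution) with dansyl-GCVLS peptide in Tris/HCl pH 7.5 buffer with DTT, MgCl2, ZnCl2 and 0.18% octyl-D-glucopyranoside in place of CHAPS. Inhibitors added from DMSO; started with farnesyl pyrophosphate (10 µM stock). Fluorescence (ex 340/em 486 nm) read 15 min at 30 °C; duplicates, run twice.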

Plasmodium falciparum [4] = experiment: Antiplasmodial activity against chloroquine-sensitive Plasmodium falciparum 3D7 after 48 hrs; type: functional, organism-based; conditions: 3D7, 48 h; outline: as §1
[5] = Selectivity ratio of IC50 for african green monkey (Cercopithecus aethiops) Vero cells to IC50 for chloroquine-resistant Plasmodium falciparum FcB1; type: ADME, cell-based; conditions: read-out: Ratio IC50
Outline: (§2)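 Compounds were serially diluted from a 10 mg/mL DMSO stock into medium and added to VERO cells (10^5 cells/well) or to synchronised ring-stage P. falciparum (2% haematocrit, 1% parasitaemia). Read-out was 3H-hypoxanthine incorporation, with IC50 read graphically. Triplicates, three independent times; doxorubicin and chloroquine as controls.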

[6] = Selectivity ratio of IC50 for african green monkey (Cercopithecus aethiops) Vero cells to IC50 for chloroquine-sensitive Plasmodium falciparum 3D7; type: ADME, cell-based; conditions: read-out: Ratio IC50; outline: as §2

## C[C@@]12CC[C@H](O)[C@@H]3COC(=C31)C(=O)c1cc3c(cc12)C(O)CCC3=O (stereo partly specified) [XESTOSAPROL A]
Plasmodium falciparum [1]
  IC50: > 29 µM
Phospholipase A2
  IC50: 1000 µM
Vero
  IC50: > 58 µM
[2]
  IC50: > 30 µM
[3]
  IC50: > 30 µM
Plasmodium falciparum [4]
  IC50: > 29 µM

## COc1cccc2c1C(=O)c1c(O)c3c(c(O)c1C2=O)C[C@@](O)(C(=O)CO)C[C@@H]3O[C@H]1C[C@H](N)[C@H](O)[C@H](C)O1 [DOXORUBICIN]
Vero
  IC50: 5.12 µM

## C[C@@]12CCC(=O)c3coc(c31)C(=O)c1cc3c(cc12)C(=O)C1=C(NCCS1(=O)=O)C3=O [3-KETOADOCIAQUINONE B]
Plasmodium falciparum [1]
  IC50: 3.89 µM
[5]
  selectivity ratio: 5
Phospholipase A2
  IC50: 105 µM
[6]
  selectivity ratio: 5
Vero
  IC50: > 45 µM
[2]
  IC50: 3.75 µM
[3]
  IC50: 9.27 µM
Plasmodium falciparum [4]
  IC50: 4.12 µM

## C[C@@]12CCC(=O)c3coc(c31)C(=O)c1cc3c(cc12)C(=O)C1=C(C3=O)S(=O)(=O)CCN1 [3-KETOADOCIAQUINONE A]
Plasmodium falciparum [1]
  IC50: 1.08 µM
[5]
  selectivity ratio: 5
Phospholipase A2
  IC50: 140 µM
[6]
  selectivity ratio: 5
Vero
  IC50: > 45 µM
[2]
  IC50: 1.48 µM
[3]
  IC50: 4.19 µM
Plasmodium falciparum [4]
  IC50: 1.67 µM

## CO[C@]12OC(O)C3=C1[C@@](C)(CCC3=O)c1cc3c(OS(=O)(=O)O)ccc(O)c3cc1C2=O (stereo partly specified) [XESTOSAPROL C METHYLACETAL]
Plasmodium falciparum [1]
  IC50: > 21 µM
Phospholipase A2
  IC50: 570 µM
Vero
  IC50: > 42 µM
[2]
  IC50: 6.71 µM
[3]
  IC50: 4.34 µM
Plasmodium falciparum [4]
  IC50: > 21 µM

## CC1=CCCC2(C)C1=C(O)C(=O)c1cc3c(cc12)C(=O)C=CC3=O (stereo unspecified) [ORHALQUINONE]
Plasmodium falciparum [1]
  IC50: 9.22 µM
[5]
  selectivity ratio: 5
Phospholipase A2
  IC50: 1570 µM
[6]
  selectivity ratio: 5
Vero
  IC50: > 62 µM
[2]
  IC50: 0.4 µM
[3]
  IC50: 0.41 µM
Plasmodium falciparum [4]
  IC50: 10.9 µM

## C[C@@]12CCC(=O)c3coc(c31)C(=O)c1cc3c(O)ccc(OS(=O)(=O)O)c3cc12 [HALENAQUINOL SULFATE SODIUM]
Plasmodium falciparum [1]
  IC50: > 24 µM
Phospholipase A2
  IC50: 1000 µM
Vero
  IC50: > 48 µM
[2]
  IC50: 16.1 µM
[3]
  IC50: 21.5 µM
Plasmodium falciparum [4]
  IC50: > 24 µM

## C[C@@]12CC[C@H](O)[C@@H]3COC(=C31)C(=O)c1cc3c(cc12)C(=O)CC[C@@H]3O [TETRAHYDROHALENAQUINONE A]
Plasmodium falciparum [1]
  IC50: > 29 µM
Phospholipase A2
  IC50: 600 µM
Vero
  IC50: > 58 µM
[2]
  IC50: > 30 µM
[3]
  IC50: > 30 µM
Plasmodium falciparum [4]
  IC50: > 29 µM

## C[C@@]12CCC(=O)c3coc(c31)C(=O)c1cc3c(cc12)C(=O)C=CC3=O [HELENAQUINONE]
Plasmodium falciparum [1]
  IC50: > 30 µM
Phospholipase A2
  IC50: 3.7 µM
Vero
  IC50: > 60 µM
[2]
  IC50: 1.57 µM
[3]
  IC50: 0.93 µM
Plasmodium falciparum [4]
  IC50: > 30 µM

## CC1=C(CC/C(C)=C/CCC2=CC[C@H](C3=CC(=O)O[C@H]3O)O[C@H]2O)C(C)(C)CCC1 [MANOALIDE]
Phospholipase A2
  IC50: 0.5 µM
